In PMC6144584 (SAGE Open Medicine, 2018):

System: PBMC from prostate cancer patients
Test: Ex vivo IFN-γ ELISPOT assay for immunogenicity
Format: cell-based, human
Conditions: positive control 10 µg/ml, 40 h
Method in brief: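 Ficoll-isolated patient PBMC, 3×10^5/well in triplicate, on anti-IFN-γ-coated plates (5 μg/ml; blocked with RPMI 1640 + 5% pooled human serum, 1 h, 37°C). Phytohemagglutinin 10 µg/ml; no-peptide medium control; IL-2 20 units/ml in all wells; 40 h, 37°C. Detection: biotin anti-IFN-γ 1 µg/ml final (2 h), avidin-biotin-HRP (1 h), […]. Spots counted automatically; mean SFU/well computed; positive if ≥2× no-peptide wells.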

Q: How did the Positivity index (Patient 2) turn out when phytohemagglutinin was run?
A: 57.3

Q: What about the Positivity index (Patient 5) of the same substance?
A: 197.0

Q: What about the Positivity index (Patient 6) of the same substance?
A: 154.5

Q: What about the Positivity index (Patient 7) of the same substance?
A: 131.4

Q: What about the Positivity index (Patient 9) of the same substance?
A: 186.0

Q: What about the Positivity index (Patient 10) of the same substance?
A: 253.3
